# Experiments:
# Type in all cases: functional, cell-based
# [1] = Antiproliferative activity against human LM7 cells after 72 hrs by MTT assay; conditions: LM7, 72 h
# How it was run: (§1)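 Cells seeded at 8000 per well in 96-well plates, exposed to compound for 72 h. MTT added at 0.5 mg/mL final and incubated 4 h. Formazan dissolved in DMSO, absorbance read at 570 nm. IC50 is the concentration giving 50% reduction in cell growth, reported as the mean of three repeated experiments.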
# [2] = Antiproliferative activity against human MDA-MB-435S cells after 72 hrs by MTT assay; how it was run: as §1
# [3] = system: SW480; assay: Antiproliferative activity against human SW480 cells after 72 hrs by MTT assay; conditions: SW480, 72 h; how it was run: as §1
# [4] = system: HEp-2; assay: Antiproliferative activity against human Hep2 cells after 72 hrs by MTT assay; conditions: HEp-2, 72 h; how it was run: as §1
# [5] = system: MCF7; assay: Antiproliferative activity against human MCF7 cells after 72 hrs by MTT assay; conditions: MCF7, 72 h; how it was run: as §1
# [6] = system: HeLa; assay: Antiproliferative activity against human HeLa cells after 72 hrs by MTT assay; how it was run: as §1
IC50 [3],IC50 [5],IC50 [6],SMILES,IC50 [1],IC50 [2],IC50 [4]
1.8 µM,11.1 µM,4.5 µM,O=c1c(Cl)c(CSC(=S)N2CCOCC2)oc2ccccc12,19.2 µM,4.1 µM,9 µM
5.9 µM,41.4 µM,4.4 µM,Cc1ccc2occ(CSC(=S)N3CCCC3)c(=O)c2c1,3.4 µM,1.9 µM,3.6 µM
23.4 µM,35.8 µM,23.1 µM,O=c1cc(CSC(=S)N2CCCC2)oc2ccccc12,40 µM,> 30 µM,9.1 µM
24.4 µM,21 µM,35.6 µM,O=c1cc(CSC(=S)N2CCOCC2)oc2ccccc12,25.2 µM,22.2 µM,> 25 µM
> 25 µM,12.2 µM,3.8 µM,O=c1c(SC(=S)N2CCCC2)coc2ccccc12,,1.9 µM,7.4 µM
21.2 µM,> 25 µM,25.9 µM,O=c1cc(CSC(=S)N2CCN(c3ccccc3)CC2)oc2ccc(Cl)cc12,15.9 µM,18.6 µM,15.9 µM
2.5 µM,> 25 µM,> 25 µM,O=c1cc(CSC(=S)N2CCCCC2)oc2ccc(Cl)cc12,13.8 µM,3 µM,1.6 µM
3.1 µM,> 25 µM,> 25 µM,COc1ccc2c(=O)cc(CSC(=S)N3CCOCC3)oc2c1,11 µM,3.4 µM,3 µM
> 25 µM,21.9 µM,5.8 µM,CCOC(=O)c1cc(=O)c2cc(CSC(=S)N3CCCCC3)ccc2o1,16.9 µM,2.9 µM,3.4 µM
> 25 µM,> 25 µM,6.6 µM,CCOC(=O)c1cc(=O)c2cc(CSC(=S)N3CCCC3)ccc2o1,18 µM,3.4 µM,8.9 µM
16.3 µM,,9 µM,O=c1c(SC(=S)N2CCCCC2)coc2ccccc12,7.8 µM,17.4 µM,5.8 µM
1.4 µM,2.3 µM,0.7 µM,O=c1c(Cl)c(CSC(=S)N2CCCC2)oc2ccccc12,1.9 µM,1.8 µM,0.6 µM
2.3 µM,10 µM,11.9 µM,COc1ccc2c(=O)cc(CSC(=S)N3CCCCC3)oc2c1,5 µM,1.5 µM,1.5 µM
7.8 µM,0.6 µM,1.3 µM,O=c1c(CSC(=S)N2CCCC2)coc2ccc(Cl)cc12,2.6 µM,6.4 µM,2.1 µM
2.3 µM,> 25 µM,> 25 µM,O=c1c(CSC(=S)N2CCCC2)coc2ccccc12,6 µM,3.8 µM,3.6 µM
> 25 µM,> 25 µM,> 40 µM,O=c1cc(CSC(=S)N2CCCC2)oc2ccc(Cl)cc12,> 25 µM,> 25 µM,> 40 µM
1.2 µM,1.7 µM,2.3 µM,O=c1c(CSC(=S)N2CCCCC2)coc2ccccc12,4.6 µM,0.47 µM,0.39 µM
13.7 µM,> 25 µM,> 25 µM,O=c1cc(CSC(=S)N2CCCCC2)oc2ccccc12,> 25 µM,> 25 µM,12 µM
> 25 µM,> 25 µM,33.3 µM,O=c1cc(CSC(=S)N2CCOCC2)oc2ccc(Cl)cc12,> 25 µM,> 25 µM,20.6 µM

# The remaining lines, values behind:
SMILES,IC50 [3],IC50 [5],IC50 [6],IC50 [1],IC50 [2],IC50 [4]
CCOC(=O)c1cc(=O)c2cc(CSC(=S)N3CCOCC3)ccc2o1,> 25 µM,> 25 µM,> 25 µM,> 25 µM,> 25 µM,> 25 µM
O=c1c(CSC(=S)N2CCN(c3ccccc3)CC2)coc2ccccc12,5.2 µM,> 30 µM,7.1 µM,2.9 µM,9.7 µM,16.7 µM
O=c1c(SC(=S)N2CCCC2)coc2ccc(Cl)cc12,> 25 µM,> 25 µM,16.3 µM,24.6 µM,24 µM,26 µM
CC(C)N(C(=S)SCc1coc2ccccc2c1=O)C(C)C,6.8 µM,> 30 µM,> 30 µM,21.9 µM,7.9 µM,3 µM
CC(C)N(C(=S)SCc1cc(=O)c2ccccc2o1)C(C)C,> 40 µM,31.7 µM,,> 25 µM,> 40 µM,13.6 µM
CCN(CC)C(=S)SCc1cc(=O)c2cc(Cl)ccc2o1,> 25 µM,> 25 µM,8.7 µM,8.8 µM,23.5 µM,8.8 µM
CC(C)N(C(=S)SCc1cc(=O)c2cc(Cl)ccc2o1)C(C)C,> 25 µM,> 25 µM,> 30 µM,> 30 µM,> 25 µM,22.7 µM
Cc1ccc2occ(CSC(=S)N3CCOCC3)c(=O)c2c1,3.8 µM,20.7 µM,6.1 µM,14.3 µM,5.5 µM,4 µM
COc1ccc2c(=O)cc(CSC(=S)N(C(C)C)C(C)C)oc2c1,7.2 µM,> 25 µM,> 25 µM,19.1 µM,22.1 µM,7.6 µM
COc1ccc2c(=O)c(CSC(=S)N3CCCCC3)coc2c1,6.7 µM,> 40 µM,3.5 µM,4.7 µM,0.93 µM,4.3 µM
O=c1c(CSC(=S)N2CCOCC2)coc2ccccc12,5.9 µM,4 µM,,12 µM,3.9 µM,4.4 µM
O=c1c(CSC(=S)N2CCOCC2)coc2ccc(Cl)cc12,6.2 µM,8.1 µM,2 µM,6.2 µM,0.6 µM,0.9 µM
CN1CCN(C(=S)SCc2coc3ccccc3c2=O)CC1,,22.9 µM,5.9 µM,17.6 µM,2.2 µM,2.4 µM
O=c1cc(CSC(=S)N(CCCl)CCCl)oc2ccccc12,25.1 µM,> 25 µM,> 25 µM,> 25 µM,3.7 µM,15.6 µM
CCOC(=O)c1cc(=O)c2cc(CSC(=S)N(C)c3ccccc3)ccc2o1,> 25 µM,> 25 µM,18.1 µM,> 25 µM,13.5 µM,
COc1ccc2c(=O)c(CSC(=S)N3CCCC3)coc2c1,4.8 µM,34.1 µM,12.1 µM,6 µM,1.8 µM,3.1 µM
CN(C(=S)SCc1coc2ccccc2c1=O)c1ccccc1,> 25 µM,> 25 µM,> 25 µM,> 25 µM,> 25 µM,> 25 µM
CC(C)N(C(=S)SCc1coc2ccc(Cl)cc2c1=O)C(C)C,> 25 µM,,> 25 µM,> 25 µM,> 25 µM,4.2 µM
CCOC(=O)c1cc(=O)c2cc(CSC(=S)N(C(C)C)C(C)C)ccc2o1,> 25 µM,> 25 µM,> 25 µM,> 25 µM,8.1 µM,15.9 µM
Cc1ccc2occ(CSC(=S)N3CCCCC3)c(=O)c2c1,> 25 µM,0.8 µM,> 25 µM,5.1 µM,1.7 µM,0.9 µM
O=c1c(SC(=S)N2CCCCC2)coc2ccc(Cl)cc12,> 25 µM,> 25 µM,8.3 µM,> 25 µM,13.3 µM,12.2 µM
COc1ccc2c(=O)c(CSC(=S)N(C(C)C)C(C)C)coc2c1,4.8 µM,> 40 µM,5.4 µM,4.7 µM,1.8 µM,8.9 µM
Cc1ccc2occ(CSC(=S)N(C(C)C)C(C)C)c(=O)c2c1,> 25 µM,6.6 µM,1.4 µM,6.3 µM,0.24 µM,0.7 µM
O=c1c(CSC(=S)N2CCN(C(c3ccc(F)cc3)c3ccc(F)cc3)CC2)coc2ccccc12,> 40 µM,> 30 µM,> 25 µM,> 25 µM,> 40 µM,9.6 µM
O=c1c(CSC(=S)N2CCN(Cc3ccccc3)CC2)coc2ccccc12,4.5 µM,9.6 µM,7.9 µM,19.1 µM,4.4 µM,2.9 µM
CC(C)N(C(=S)SCc1oc2ccccc2c(=O)c1Cl)C(C)C,18.1 µM,> 40 µM,> 40 µM,> 40 µM,23.6 µM,20 µM
COc1ccc2c(=O)c(CSC(=S)N3CCOCC3)coc2c1,7.1 µM,11.8 µM,9.5 µM,> 40 µM,> 40 µM,4.8 µM
